MT1-MMP act inh = blockers of MT1-MMP proenzyme processing, primary screen, HT1080 RFP-PRO-GFP cells, GFP/RFP fluorescence; Matrix metalloproteinase-14 (Homo sapiens), P50281; GFP/RFP ratio fluorescence, overnight; percent of plate control window, DMSO zero; GFP/RFP ratio change, % at 20 µM; 360,000 tested, 0.061% active;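 active = GFP/RFP ratio change of at least 30% with cell ATP level not reduced by more than half and red fluorescence within 50% of control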
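Assay system: HT1080 cells carrying an RFP-PRO-GFP reporter | Dosing: Single dose of 20 µM compound, 1% DMSO final | Incubation: Cells overnight before dosing, compound overnight, 37 °C, 5% CO2 | Evaluation: GFP/RFP fluorescence ratio | Control set: DMSO and RFP-L50D-GFP cell wells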
SKN-1 block = suppressors of acrylamide-induced Pgst-4::GFP reporter in worms, primary screen, SKN-1 inhibitor project, whole organism, uHTS, GFP/RFP fluorescence ratio, strain VP596; C. elegans VP596 Pgst-4::GFP/RFP ratio, 24 h; inhibition, % at 21.8 µM; 360,000 tested, 0.49% active;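 active = interference check ratio from 0.5 to 1.5 plus GFP to RFP signal ratio inhibition reaching or exceeding a fixed threshold, cut at about 30% in these data, passing the limit was not always enough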
ATG4B inh = ATG4B protease inhibitors, primary screen, biochemical, fluorescence, uHTS; inhibition, % at 8.33 µM; ATG4B cleavage of LC3-PLA2, NBD-HPC fluorescence, 1 h; Cysteine protease ATG4B (Homo sapiens), Q9Y4P1; 340,000 tested, 0.51% active; in the data active = inhibition above about 40%
Target sequence (Q9Y4P1 whole entry, looked up): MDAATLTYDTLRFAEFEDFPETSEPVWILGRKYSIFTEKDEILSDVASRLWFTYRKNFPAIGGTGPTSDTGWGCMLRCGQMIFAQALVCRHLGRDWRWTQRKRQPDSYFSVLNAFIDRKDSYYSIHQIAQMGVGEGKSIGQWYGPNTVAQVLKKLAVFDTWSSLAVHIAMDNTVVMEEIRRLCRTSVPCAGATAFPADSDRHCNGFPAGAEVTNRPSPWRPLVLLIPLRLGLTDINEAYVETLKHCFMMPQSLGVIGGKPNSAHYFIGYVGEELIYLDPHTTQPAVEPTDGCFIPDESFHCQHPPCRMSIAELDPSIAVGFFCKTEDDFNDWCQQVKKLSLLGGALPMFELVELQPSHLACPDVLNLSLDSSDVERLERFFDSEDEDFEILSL
MPTP block = mitochondrial permeability transition pore inhibitors, primary screen, biochemical, isolated mouse mitochondria, absorbance | AID 602449, 2012 | 360,000 tested, 1.4% active | inhibition, % at 10 µM | Ca2+ swelling absorbance, 30 min;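 active = inhibition of 50% or more, scaled per plate between neutral and stimulator controls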;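 note: 0% = DMSO wells given calcium and 100% = 1 mM EGTA wells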
Rh123 counter = fluorescence retest of MPTP screen hits in isolated mitochondria, single concentration; membrane potential, Rhodamine 123 fluorescence; inhibition, % at 10 µM; AID 624504, 2012; shares compounds with MPTP block; 5,000 tested, 78% active; in the data active = inhibition above about 22%;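 note: 0% = DMSO vehicle and 100% = positive control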
MPTP swell DR = mitochondrial permeability transition pore inhibitors, dose response, biochemical, absorbance, uHTS hits; shares compounds with MPTP block; isolated mitochondria swelling; IC50, µM; 780 tested, 58% active; AID 651561, 2012; in the data active = IC50 below about 20 µM
MPTP counter DR = fluorescent counter-screen in isolated mitochondria, dose response, counter-screen for MPTP inhibitor project, biochemical, fluorescence, uHTS hits | shares compounds with MPTP block | 780 tested, 49% active | IC50, µM | AID 651564, 2012 | isolated mitochondria counterscreen, fluorescence read-out; in the data active = IC50 below about 80 µM
Numbers without * were called inactive. Compounds with a hit are over-represented: about 2.3% of the library has one in this group of screens.

Screening Cc1cccc(OCC(=O)Nc2cc(S(=O)(=O)N3CCOCC3)ccc2N2CCCC2)c1C returned MT1-MMP act inh -6, SKN-1 block -7, ATG4B inh -6 and MPTP block -1.
Screening COC(=O)c1ccc(COc2cccc3c2OC(C)(C)C3)cc1 returned MT1-MMP act inh 1, SKN-1 block -9, ATG4B inh -3 and MPTP block -1.
S=C(NCCC(c1ccccc1)c1ccccc1)Nc1ccc(Cl)cc1 was read as MT1-MMP act inh 5, SKN-1 block 3, ATG4B inh -3, MPTP block 93* and Rh123 counter 75*.
For Cc1cccc(C(=O)OCC(=O)c2ccc(CC(=O)N3CCOCC3)s2)c1C the results were MT1-MMP act inh -3, SKN-1 block 5, ATG4B inh 19 and MPTP block 0.
Screening O=[N+]([O-])c1cnccc1-n1nnc2ccccc21 returned MT1-MMP act inh 1, SKN-1 block 4 and MPTP block 2.
`CC(C)(C)c1cc(C(=O)Nc2ccc(F)cc2)n(Cc2ccc(F)cc2)n1` gave MT1-MMP act inh -8, SKN-1 block 6, ATG4B inh 1, MPTP block 80* and Rh123 counter 87*.
For COc1ccc(S(=O)(=O)Nc2cccc3c2O[C@H](CN(C)C(=O)Nc2ccc4c(c2)OCO4)[C@@H](C)CN([C@H](C)CO)C3=O)cc1 the results were MT1-MMP act inh -3, SKN-1 block -2, ATG4B inh -10 and MPTP block -2.
For CCCCCc1nc2sc3c(c2c(=O)n1NC(=O)c1ccc([N+](=O)[O-])cc1)CC(C)(C)OC3 the results were MT1-MMP act inh -18, SKN-1 block 11, ATG4B inh -10, MPTP block 90* and Rh123 counter 76*.
For CC1CN(S(=O)(=O)c2ccc(NC(=O)c3cc(-c4ccccc4O)n[nH]3)cc2)CC(C)O1 (stereo unspecified) the results were MT1-MMP act inh 8, SKN-1 block -14, ATG4B inh -16, MPTP block 79* and Rh123 counter 72*.
For CC(NC(=O)Nc1ccc(Br)cc1)C(C)(C)C (stereo unspecified) the results were MT1-MMP act inh -2, SKN-1 block 15, ATG4B inh -8, MPTP block 78* and Rh123 counter 93*.
Screening C/C(=N\NC(=O)c1ccccc1O)C1C(=O)c2ccccc2C1=O returned MT1-MMP act inh -1, SKN-1 block 19, ATG4B inh 23, MPTP block 64* and Rh123 counter 70*.
Cc1cc(C)nc(SCC(=O)Nc2ccnc3ccccc23)n1 was read as MT1-MMP act inh -3, SKN-1 block 0, ATG4B inh -9, MPTP block 97* and Rh123 counter 98*.
`Cc1c(C)n(Cc2ccccc2)c2ccc(C(=O)OCCCN(C)C)cc12` gave MT1-MMP act inh -8, SKN-1 block 12, ATG4B inh 2, MPTP block 78* and Rh123 counter -3.
For CN1C(=O)CON=C1c1cccc2ccccc12 the results were MT1-MMP act inh 7, SKN-1 block 8 and MPTP block -1.
For Cn1nc(CC(=O)N2CCN(c3ccccc3)CC2)c2ccccc2c1=O the results were MT1-MMP act inh 0, SKN-1 block -14, ATG4B inh -11 and MPTP block 0.
Screening COc1ccc(-c2nc(C#N)c(N3CCC(C(N)=O)CC3)o2)cc1 returned MT1-MMP act inh 3, SKN-1 block -14, ATG4B inh -4 and MPTP block 6.
For CN(C)CCOc1nc(-c2ccccc2)nc2c1oc1ccccc12 the results were MT1-MMP act inh -6, SKN-1 block 2, ATG4B inh 3, MPTP block 75* and Rh123 counter -2.
Cc1nn(-c2ccccc2)c(N2CCCC2)c1/C=N/O was read as MT1-MMP act inh -6, SKN-1 block 4, ATG4B inh 9, MPTP block 50*, Rh123 counter 0, MPTP swell DR >100 and MPTP counter DR >80.
Screening CC(NC(=O)/C=C/c1ccc(Br)cc1)c1ccc(Cl)cc1 (stereo unspecified) returned MT1-MMP act inh 1, SKN-1 block 5, ATG4B inh 8, MPTP block 78* and Rh123 counter 84*.
`Cc1ccc(/C=C/c2ccc(N(C)C)cc2)[n+](C)c1` gave MT1-MMP act inh -126, SKN-1 block 50, ATG4B inh 6 and MPTP block 0.
Screening O=c1[nH]c2cnn(-c3ccccc3)c2c(=O)n1O returned MT1-MMP act inh -2, SKN-1 block 11, ATG4B inh -8 and MPTP block -2.
Screening CN1/C(=C\C(=O)Nc2ccc(Br)cc2)C(C)(C)c2ccccc21 returned MT1-MMP act inh 1, SKN-1 block 4, ATG4B inh -1 and MPTP block 28.
For Cc1oc(-c2cc(Cl)cc(Cl)c2)cc1C(=O)NCCc1ccccc1 the results were MT1-MMP act inh -3, SKN-1 block 14, ATG4B inh 7, MPTP block 93* and Rh123 counter 78*.
Fc1ccc(F)c(NC(=S)NCCc2ccccc2)c1 was read as MT1-MMP act inh -3, SKN-1 block 1, ATG4B inh 8 and MPTP block 6.
Screening O=C(Nc1ccc(Oc2ccccc2)cc1)c1cnc2n(c1=O)CCS2 returned MT1-MMP act inh 5, SKN-1 block 9, ATG4B inh 2, MPTP block 92* and Rh123 counter 61*.
`N#C/C(=N\O)c1nc2ccccc2s1` gave MT1-MMP act inh -5, SKN-1 block 12, ATG4B inh 0 and MPTP block 1.
`COc1ccccc1NC(=O)c1nnn(Cc2ccccc2)c1NC(=O)C(F)(F)F` gave MT1-MMP act inh 4, SKN-1 block -9, ATG4B inh 19, MPTP block 74* and Rh123 counter 73*.
Fc1ccccc1NC(=S)NCCc1ccccc1 was read as MT1-MMP act inh 2, SKN-1 block 25, ATG4B inh 11 and MPTP block 1.
Screening CN1CCN(C2Cc3ccccc3Sc3cc(C(F)(F)F)ccc32)CC1 (stereo unspecified) returned ATG4B inh 6.
`Cc1ccc(NC(=O)Nc2ccc(F)c(Cl)c2)cc1` gave MT1-MMP act inh -4, SKN-1 block 0, ATG4B inh 30, MPTP block 96* and Rh123 counter 88*.
`FC(F)(F)c1cccc(NC(=S)Nc2ccc(Cl)c(Cl)c2)c1` gave MT1-MMP act inh 1, SKN-1 block 14, ATG4B inh 33, MPTP block 81* and Rh123 counter 65*.

High-throughput results: PubChem BioAssay, Sanford-Burnham Center for Chemical Genomics
